Where only a bound is given, the exact number is not on record here.

The test system of one data set is HDACs 1–9. Briefly: HDAC assay: biochemical profiling against purified HDAC isoforms.
Data set [1] in a line: Blood half-life of 1a after i.v. or p.o. administration. In kind it is in vivo, C57BL/6 mice. Particulars: for dosed compound still present in whole blood: i.v., after initial burst phase.
A short description of data set [2]: Biodistribution of 1a after i.v. injection. The class given is in vivo, C57BL/6 mice. Particulars: 1 hour and 3 hours after i.v. injection. An outline of the steps:
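Six C57BL/6 mice received 241 ± 18 μCi of the 18F-labelled test compound by tail-vein i.v. injection. Groups were killed at 1 h (n=3) and 3 h (n=3) post-injection. Tissues were excised and weighed, and radioactivity was gamma-counted and expressed as %ID/g.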

Data set [3] has as its system A2780 human ovarian cancer cells. As to the kind of experiment: PET-CT of A2780 tumor xenograft before and after competition with cold SAHA. To be noted: after systemic administration. In kind it is in vivo, Nu/Nu mice.
Data set [4] deals with HDAC. To be noted: cited from earlier work.
For data set [5], the system named is HDAC. To be noted: cited from earlier work. The source holds these as a separate data set.

For `O=C(CCCCCCC(=O)Nc1ccc([18F])cc1)NO` [1a, 18F-suberoylanilide hydroxamic acid], the HDAC potency entry with HDACs 1–9 was “low nanomolar potency”. For the same compound, the “dosed compound still present in whole blood” value in data set [1] (formulation A (60% PEG400, 40% water)) is listed as less than 1%. The “dosed compound still present in whole blood” value in data set [1] (formulation B (10%DMSO, 90% water)) is listed as approximately 3%. The “terminal half-life relative to initial t1/2” value in data set [1] (single bolus i.v.) was “approximately 10 times longer”. In data set [2], the “concentration in cardiac tissue” value is recorded as “comparatively low concentrations”; the “tissues with highest concentration” value is “kidney, liver and blood”; the “tissues with lowest concentration” value was “thymus and brain”. Moreover, the accumulation in tumors entry in data set [3] is given as “accumulate in tumors in a time-dependent manner”.
With `O=C(CCCCCCC(=O)Nc1ccc([19F])cc1)NO` [1b, N-Hydroxy-N'-(4-fluorophenyl)octanediamide], in the data set with HDACs 1–9 (HDACs 1–3 and 6), the “potency and selectivity of inhibition of primary HDAC targets compared with SAHA” value is “virtually indistinguishable from SAHA”. The HDAC isoforms inhibited result in the data set with HDACs 1–9 (profiled against purified HDACs 1–9) was “inhibited only HDACs 1–3 and 6”.
Take `Nc1ccccc1NC(=O)c1ccc(CNC(=O)OCc2cccnc2)cc1` [5b]: in the data set with HDAC [4], the HDAC isoform selectivity result was “selective for HDAC1–3” and the “potency relative to SAHA (fold less potent)” value was 20–70 fold.
Regarding `O=C(C[18F])NCCCCCC(=O)Nc1ccccc1` [compound 4, 6-([18F]-fluoroacetamide)-1-hexanoicanilide], the metabolism in vivo result in the data set with HDAC [5] was “rapidly metabolized in vivo”.

The record behind these values is PMC3150598 (Journal of medicinal chemistry, 2011).
